The source made the active and inactive calls. The calls are words filed in the database; no cut-off is given here.

Holding throughout (type): functional, organism-based
The subject of one test is Trichomonas vaginalis. Nature of the test: Antiprotozoal activity against Trichomonas vaginalis.
The next test concerns Escherichia coli. Nature of the test: Antibacterial activity against Escherichia coli at 20 to 120 ug/disk. The essentials: (§1)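 Agar diffusion test with compound loaded at 20 to 120 µg/disk. Read-out is a zone of growth inhibition of the test organism on agar. The same format covers bacteria (S. aureus, B. subtilis, E. coli, P. aeruginosa), the fungus Mucor miehei and the yeast Candida albicans.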

A further test relates to Rhizomucor miehei. Nature of the test: Antifungal activity against Mucor miehei at 20 to 120 ug/disk. The essentials:
as §1

The test system of another test is Staphylococcus aureus. Put plainly: Antibacterial activity against Staphylococcus aureus at 20 to 120 ug/disk. The essentials: as §1
The test system of the next test is Bacillus subtilis. Put plainly: Antibacterial activity against Bacillus subtilis at 20 to 120 ug/disk. The essentials: as §1
A further test deals with Pseudomonas aeruginosa. Nature of the test: Antibacterial activity against Pseudomonas aeruginosa at 20 to 120 ug/disk. The essentials: as §1
The subject of another test is Candida albicans. Put plainly: Antifungal activity against Candida albicans at 20 to 120 ug/disk. The essentials:
as §1

For `C[C@@H]1CC(=O)C2=C(C3OC3[C@]3(O)[C@H]2C(=O)c2cccc(O)c2[C@@H]3O)[C@H]1O` (stereo not given in full), the outcome in the test with Trichomonas vaginalis, in the test on Escherichia coli, in the test with Rhizomucor miehei, with Staphylococcus aureus, in the test on Bacillus subtilis and with Pseudomonas aeruginosa was inactive. The outcome in the test with Candida albicans was inactive.

For `C[C@@H]1CC(=O)C2=C(C1)C[C@@H](O)[C@]1(O)[C@H]2C(=O)c2cccc(O)c2[C@@H]1O`, the result with Trichomonas vaginalis, in the test with Escherichia coli, in the test with Rhizomucor miehei, in the test on Staphylococcus aureus, in the test on Bacillus subtilis and in the test with Pseudomonas aeruginosa was inactive. The result in the test with Candida albicans was inactive.

With `C[C@@H]1CC(=O)C2=C(C1)C1OC1[C@]1(O)[C@H]2C(=O)c2cccc(O)c2[C@@H]1O` (stereo not given in full), the outcome in the test on Trichomonas vaginalis, with Escherichia coli, in the test on Rhizomucor miehei, with Staphylococcus aureus, in the test on Bacillus subtilis and with Pseudomonas aeruginosa was inactive. For the same compound, in the test on Candida albicans, the result was inactive.

`C[C@@H]1CC(=O)C2=C(C[C@@H](O)[C@]3(O)[C@H]2C(=O)c2cccc(O)c2[C@@H]3O)[C@H]1O`: the result with Trichomonas vaginalis, with Escherichia coli, with Rhizomucor miehei, in the test with Staphylococcus aureus, in the test on Bacillus subtilis and in the test with Pseudomonas aeruginosa was inactive. The result in the test with Candida albicans was inactive.

On to `C[C@@H]1CC(=O)c2c(ccc3c2C(=O)c2cccc(O)c2C3=O)C1`, for which the result in the test on Bacillus subtilis and in the test with Pseudomonas aeruginosa was Active.

As for `CC1CC(=O)C2(O)C(O)(CCC34OC32C(=O)c2cccc(O)c2C4O)C1` (stereo not given), the result in the test on Escherichia coli, with Rhizomucor miehei, in the test with Staphylococcus aureus, with Bacillus subtilis, in the test on Pseudomonas aeruginosa and in the test on Candida albicans was inactive.

Turning to `C[C@H]1CC(=O)c2c(ccc3c2C(=O)c2cccc(O)c2C3=O)[C@@H]1O`, the result in the test with Bacillus subtilis and with Pseudomonas aeruginosa was Active.

Regarding `C[C@@H]1CC(=O)C2=C(CC[C@]3(O)[C@H]2C(=O)c2cccc(O)c2[C@@H]3O)C1`, the outcome with Trichomonas vaginalis, with Escherichia coli, in the test on Rhizomucor miehei, in the test on Staphylococcus aureus, in the test with Bacillus subtilis and in the test on Pseudomonas aeruginosa was inactive. Also, in the test with Candida albicans, the outcome was inactive.
